Measured values taken from ChEMBL document CHEMBL1154373, “Laetirobin from the parasitic growth of Laetiporus sulphureus on Robinia pseudoacacia” (J Nat Prod, 2009).
Active and inactive are the calls of the source. The rule behind the calls is not given here.

Tests used:
HeLa [1] = test: Inhibition of mitosis in human HeLa cells assessed as actin hyperfilamentation at 1 nM by FITC-phalloidin staining; type: functional, cell-based
Outline: (§1)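 Cells treated with 1 nM compound before entry into mitosis, then fixed with formalin. Stained for microtubules with BODIPY-FL paclitaxel, actin with FITC-phalloidin, and DNA. Analysed by confocal microscopy for actin filamentation, microtubule structure and daughter-cell separation.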

HeLa [2] = test: Cytostatic activity against human HeLa cells; type: functional, cell-based
HCT-116 [3] = test: Cytostatic activity against human HCT116 cells; type: functional, cell-based
N2a [4] = test: Cytostatic activity against mouse Neuro2a cells; type: functional, cell-based
[5] = Drug localization in nuclear envelope of mouse Neuro2A cells at 1 nM after 1 hr by fluorescence microscopy; type: ADME, cell-based; settings: 0.001 µM
[6] = Drug localization in large vesicles of mouse Neuro2A cells at 1 nM after 1 hr by fluorescence microscopy; type: ADME, cell-based; settings: 0.001 µM
[7] = Drug localization in nuclear envelope of human HCT116 cells at 1 nM after 1 hr by confocal microscopy; type: ADME, cell-based; settings: hct-116, 1 h, 0.001 µM
[8] = Drug localization in large vesicles of human HCT116 cells at 1 nM after 1 hr by confocal microscopy; type: ADME, cell-based; settings: hct-116, 1 h, 0.001 µM
N2a [9] = test: Inhibition of mitosis in mouse Neuro2a cells assessed as chromatin compactness at 1 nM after 6 to 12 hrs by time-lapse microscopy; type: functional, cell-based
Outline: (§2)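 Cells treated with 1 nM compound and followed by time-lapse microscopy imaging the compound's native fluorescence. Bleb formation and chromatin compaction scored at 6 h and 12 h after treatment.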

N2a [10] = test: Inhibition of mitosis in mouse Neuro2a cells assessed as bleb formation at 1 nM after 6 to 12 hrs by time-lapse microscopy; type: functional, cell-based; outline: as §2
HCT-116 [11] = test: Inhibition of mitosis in human HCT116 cells assessed as bleb formation at 1 nM after 6 to 12 hrs by time-lapse microscopy; type: functional, cell-based; outline: as §2
HCT-116 [12] = test: Inhibition of mitosis in human HCT116 cells assessed as chromatin compactness at 1 nM after 6 to 12 hrs by time-lapse microscopy; type: functional, cell-based; outline: as §2
HCT-116 [13] = test: Inhibition of mitosis in human HCT116 cells assessed as membrane scarring between daughter cells at 1 nM by confocal microscopy; type: functional, cell-based; outline: as §1
HCT-116 [14] = test: Inhibition of mitosis in human HCT116 cells assessed as hyperfilamentation of actin at 1 nM by FITC-phalloidin staining; type: functional, cell-based; outline: as §1
HCT-116 [15] = test: Inhibition of mitosis in human HCT116 cells assessed as microtubule disassociation at 1 nM by BODIPY-FL paclitaxel staining; type: functional, cell-based; outline: as §1
HeLa [16] = test: Inhibition of mitosis in human HeLa cells assessed as microtubule disassociation at 1 nM by BODIPY-FL paclitaxel staining; type: functional, cell-based; outline: as §1
HeLa [17] = test: Inhibition of mitosis in human HeLa cells assessed as membrane scarring between daughter cells at 1 nM by confocal microscopy; type: functional, cell-based; outline: as §1
N2a [18] = test: Inhibition of mitosis in mouse Neuro2a cells assessed as actin hyperfilamentation at 1 nM by FITC-phalloidin staining; type: functional, cell-based; outline: as §1
N2a [19] = test: Inhibition of mitosis in mouse Neuro2a cells assessed as microtubule disassociation at 1 nM by BODIPY-FL paclitaxel staining; type: functional, cell-based; outline: as §1
N2a [20] = test: Inhibition of mitosis in mouse Neuro2a cells assessed as membrane scarring between daughter cells at 1 nM by confocal microscopy; type: functional, cell-based; outline: as §1
HeLa [21] = test: Inhibition of mitosis in human HeLa cells assessed as chromatin compactness at 1 nM after 6 to 12 hrs by time-lapse microscopy; type: functional, cell-based; outline: as §2
HeLa [22] = test: Inhibition of mitosis in human HeLa cells assessed as bleb formation at 1 nM after 6 to 12 hrs by time-lapse microscopy; type: functional, cell-based; outline: as §2
[23] = Drug localization in lysosome of human HCT116 cells at 1 nM assessed as increase of fluorescence with acidity after 1 hr by spectrophotometric analysis; type: ADME, cell-based; settings: hct-116, 1 h, 0.001 µM

IC50 (HeLa [2]): 0.12 nM
IC50 (HCT-116 [3]): 0.54 nM
IC50 (N2a [4]): 0.092 nM
Activity [5]: Active
Activity [6]: Active
Activity [7]: Active
Activity [8]: Active
Activity [23]: Active
SMILES: CC(=O)c1cc2c(cc1O)OC1=C(c3cc4cc(C(C)=O)c(O)cc4o3)CCC(c3cc4cc(C(C)=O)c(O)cc4o3)(c3cc4cc(C(C)=O)c(O)cc4o3)C12 (racemic)
Activity (HeLa [1]): Active
Activity (N2a [9]): Active
Activity (N2a [10]): Active
Activity (HCT-116 [11]): Active
Activity (HCT-116 [12]): Active
Activity (HCT-116 [13]): Active
Activity (HCT-116 [14]): Active
Activity (HCT-116 [15]): Active
Activity (HeLa [16]): Active
Activity (HeLa [17]): Active
Activity (N2a [18]): Active
Activity (N2a [19]): Active
Activity (N2a [20]): Active
Activity (HeLa [21]): Active
Activity (HeLa [22]): Active
